Activity calls are given as the source filed them. The calls are words filed in the database; no cut-off is given here.
Experiments:
Saccharomyces cerevisiae [1] = test: DNA damaging activity against […] assessed as drug concentration required to produce 12 mm zone of inhibition up to 800 ug/well by agar diffusion assay; assay type: functional, organism-based; settings: W303-1A
L1210 [2] = test: Antiproliferative activity against mouse L1210 cells; assay type: functional, cell-based
In short: (§1)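 Murine L1210 cells were grown in suspension culture and proliferation was measured.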

Saccharomyces cerevisiae [3] = test: DNA damaging activity against […] assessed as drug concentration required to produce 12 mm zone of inhibition by agar diffusion assay; assay type: functional, W303-1A
L1210 [4] = test: Antiproliferative activity against mouse L1210 cells up to 32 uM; assay type: functional, cell-based; in short: as §1

How did the Activity (Saccharomyces cerevisiae [1]) turn out when `CO[C@H]1[C@H](O)[C@H](O[C@H]2CC[C@@]3(C)[C@H](CC[C@@H]4[C@@H]3CC[C@]3(C)[C@@H](C5=CC(=O)OC5)CC[C@]43O)C2)O[C@@H](C)[C@@H]1O` was run?
The Activity was “inactive”.

How did the Activity (Saccharomyces cerevisiae [1]) turn out when `CO[C@H]1C[C@H](O[C@H]2CC[C@]3(C=O)[C@H]4CC[C@]5(C)[C@@H](C6=CC(=O)OC6)CC[C@]5(O)[C@@H]4CC[C@]3(O)C2)O[C@H](C)[C@H]1O[C@H]1O[C@@H](CO)[C@H](O[C@@H]2O[C@H](CO)[C@@H](O)[C@H](O)[C@H]2O)[C@@H](O)[C@@H]1O` was run?
Its Activity is “inactive”.

`C[C@H]1CC[C@@]2(OC1)O[C@H]1C[C@H]3[C@@H]4CC[C@H]5C[C@@H](O)C[C@@H](O[C@H]6O[C@@H](C)[C@@H](O)[C@@H](O)[C@@H]6O)[C@]5(C)[C@H]4CC[C@]3(C)[C@H]1[C@@H]2C` [BRISBAGENIN FUCOSIDE] was tested. Which IC50 (L1210 [2]) did it give?
The IC50 was 5 µM.

What about the IC12 (Saccharomyces cerevisiae [3]) of the same compound?
Its IC12 is 2.6 µg.

What about the Activity (L1210 [4]) of the same compound?
The Activity was “inactive”.

Which Activity (Saccharomyces cerevisiae [1]) does the source give for `C[C@@H]1O[C@@H](O[C@H]2CC[C@]3(C=O)[C@H]4CC[C@]5(C)[C@@H](C6=CC(=O)OC6)CC[C@]5(O)[C@@H]4CC[C@]3(O)C2)[C@H](O)[C@H](O)[C@H]1O` here?
The Activity was “inactive”.

With `C[C@H]1O[C@@H](O[C@H]2[C@@H](O)C[C@H](O[C@H]3[C@@H](O)C[C@H](O[C@H]4CC[C@@]5(C)[C@H](CC[C@@H]6[C@@H]5C[C@@H](O)[C@]5(C)[C@@H](C7=CC(=O)OC7)CC[C@]65O)C4)O[C@@H]3C)O[C@@H]2C)C[C@H](O)[C@@H]1O` as the compound, how does the Activity (Saccharomyces cerevisiae [1]) read?
The Activity was “inactive”.

`C[C@H]1CC[C@@]2(OC1)O[C@H]1C[C@H]3[C@@H]4CC[C@H]5C[C@@H](O)C[C@@H](O[C@H]6O[C@@H](C)[C@@H](OS(=O)(=O)O)[C@@H](O)[C@@H]6O)[C@]5(C)[C@H]4CC[C@]3(C)[C@H]1[C@@H]2C` was tested. Which IC12 (Saccharomyces cerevisiae [3]) did it give?
The IC12 was 3.5 µg.

And the Activity (L1210 [4])?
The Activity was “inactive”.

With `C[C@H]1O[C@@H](O[C@H]2[C@@H](O)C[C@H](O[C@H]3[C@@H](O)C[C@H](O[C@H]4CC[C@@]5(C)[C@H](CC[C@@H]6[C@@H]5CC[C@]5(C)[C@@H](C7=CC(=O)OC7)[C@@H](O)C[C@]65O)C4)O[C@@H]3C)O[C@@H]2C)C[C@H](O)[C@@H]1O` as the compound, how does the Activity (Saccharomyces cerevisiae [1]) read?
Its Activity is “inactive”.

`C[C@@H]1O[C@@H](O[C@H]2C[C@@H](O)[C@]3(CO)[C@H]4[C@H](O)C[C@]5(C)[C@@H](C6=CC(=O)OC6)CC[C@]5(O)[C@@H]4CC[C@]3(O)C2)[C@H](O)[C@H](O)[C@H]1O` was tested. Which Activity (Saccharomyces cerevisiae [1]) did it give?
Its Activity is “inactive”.

Source: ChEMBL document CHEMBL1147365, “A screen for inhibitors of DNA recombination: identification of two new spirostanol glycosides from Chamaedorea linearis” (J Nat Prod, 1993)
